Measured values: ChEMBL document CHEMBL4689842, “EUbOPEN Chemogenomics Library wave 1” (2021)

Test system: HEK-293T
Assay: Multiplex assay against HEK293T;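 for Population Tubulin-Different-Phenotype (%): share of the cells with healthy nuclei that show this phenotype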
Type: toxicity, cell-based
Conditions: human
In short: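 Live cells were stained at seeding with Hoechst33342, BioTracker Green Microtubule Cytoskeleton Dye, MitoTracker Red and Annexin V Alexa Fluor 680, then imaged on a CQ1 microscope at 37°C and 5% CO2 after compound addition. CellPathfinder machine-learning gating split cells into Hoechst high-intensity objects or normal cells. Normal cells were split into healthy, pyknosed or fragmented nuclei, and pyknosed cells into mitotic or apoptotic. Tubulin, mitochondrial-mass and membrane-permeability phenotypes are per cents of healthy-nucleus cells.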

[1] = 12 h, 1 µM, compound concentration 1 uM, replicate 1
[2] = 12 h, 1 µM, compound concentration 1 uM, replicate 2
[3] = 12 h, 10 µM, compound concentration 10 uM, replicate 1
[4] = 12 h, 10 µM, compound concentration 10 uM, replicate 2
[5] = 24 h, 1 µM, compound concentration 1 uM, replicate 1
[6] = 24 h, 1 µM, compound concentration 1 uM, replicate 2
[7] = 24 h, 10 µM, compound concentration 10 uM, replicate 1
[8] = 24 h, 10 µM, compound concentration 10 uM, replicate 2

COc1cccc2cc(-c3nc([C@H]4CC[C@H](C(=O)O)CC4)n4ncnc(N)c34)[nH]c12 [OSI-027]
Population Apoptotic (%) [1]: 25% | Population Fragmented Nuclei (%) [1]: 14% | Population Healthy Nuclei (%) [1]: 55% | Population Hoechst High Intensity Objects (%) [1]: 16% | Population Membrane Permeable-Phenotype (%) [1]: 3% | Population Mitochondria Different-Phenotype (%) [1]: 10% | Population Mitotic Cells (%) [1]: 74% | Population Normal (%) [1]: 83% | Population Pyknosed Nuclei (%) [1]: 29% | Population Tubulin-Different-Phenotype (%) [1]: 5% | Total Cell Count [1]: 587 | Population Apoptotic (%) [2]: 9% | Population Fragmented Nuclei (%) [2]: 6% | Population Healthy Nuclei (%) [2]: 85% | Population Hoechst High Intensity Objects (%) [2]: 6% | Population Membrane Permeable-Phenotype (%) [2]: 2% | Population Mitochondria Different-Phenotype (%) [2]: 13% | Population Mitotic Cells (%) [2]: 90% | Population Normal (%) [2]: 93% | Population Pyknosed Nuclei (%) [2]: 7% | Population Tubulin-Different-Phenotype (%) [2]: 10% | Total Cell Count [2]: 997 | Population Apoptotic (%) [3]: 23% | Population Fragmented Nuclei (%) [3]: 32% | Population Healthy Nuclei (%) [3]: 40% | Population Hoechst High Intensity Objects (%) [3]: 22% | Population Membrane Permeable-Phenotype (%) [3]: 8% | Population Mitochondria Different-Phenotype (%) [3]: 2% | Population Mitotic Cells (%) [3]: 76% | Population Normal (%) [3]: 77% | Population Pyknosed Nuclei (%) [3]: 27% | Population Tubulin-Different-Phenotype (%) [3]: 2% | Total Cell Count [3]: 379 | Population Apoptotic (%) [4]: 10% | Population Fragmented Nuclei (%) [4]: 9% | Population Healthy Nuclei (%) [4]: 85% | Population Hoechst High Intensity Objects (%) [4]: 5% | Population Membrane Permeable-Phenotype (%) [4]: 0% | Population Mitochondria Different-Phenotype (%) [4]: 8% | Population Mitotic Cells (%) [4]: 89% | Population Normal (%) [4]: 94% | Population Pyknosed Nuclei (%) [4]: 5% | Population Tubulin-Different-Phenotype (%) [4]: 5% | Total Cell Count [4]: 1068 | Population Apoptotic (%) [5]: 22% | Population Fragmented Nuclei (%) [5]: 15% | Population Healthy Nuclei (%) [5]: 60% | Population Hoechst High Intensity Objects (%) [5]: 19% | Population Membrane Permeable-Phenotype (%) [5]: 15% | Population Mitochondria Different-Phenotype (%) [5]: 8% | Population Mitotic Cells (%) [5]: 77% | Population Normal (%) [5]: 80% | Population Pyknosed Nuclei (%) [5]: 24% | Population Tubulin-Different-Phenotype (%) [5]: 20% | Total Cell Count [5]: 478 | Population Apoptotic (%) [6]: 4% | Population Fragmented Nuclei (%) [6]: 7% | Population Healthy Nuclei (%) [6]: 83% | Population Hoechst High Intensity Objects (%) [6]: 8% | Population Membrane Permeable-Phenotype (%) [6]: 6% | Population Mitochondria Different-Phenotype (%) [6]: 13% | Population Mitotic Cells (%) [6]: 95% | Population Normal (%) [6]: 91% | Population Pyknosed Nuclei (%) [6]: 8% | Population Tubulin-Different-Phenotype (%) [6]: 37% | Total Cell Count [6]: 849 | Population Apoptotic (%) [7]: 12% | Population Fragmented Nuclei (%) [7]: 29% | Population Healthy Nuclei (%) [7]: 53% | Population Hoechst High Intensity Objects (%) [7]: 14% | Population Membrane Permeable-Phenotype (%) [7]: 10% | Population Mitochondria Different-Phenotype (%) [7]: 3% | Population Mitotic Cells (%) [7]: 87% | Population Normal (%) [7]: 85% | Population Pyknosed Nuclei (%) [7]: 17% | Population Tubulin-Different-Phenotype (%) [7]: 6% | Total Cell Count [7]: 371 | Population Apoptotic (%) [8]: 0% | Population Fragmented Nuclei (%) [8]: 18% | Population Healthy Nuclei (%) [8]: 78% | Population Hoechst High Intensity Objects (%) [8]: 5% | Population Membrane Permeable-Phenotype (%) [8]: 5% | Population Mitotic Cells (%) [8]: 100% | Population Normal (%) [8]: 94% | Population Pyknosed Nuclei (%) [8]: 2% | Population Tubulin-Different-Phenotype (%) [8]: 10% | Total Cell Count [8]: 1604
